Data taken from ChEMBL document CHEMBL3244174, “Synthesis and biological activity of some new furan quaternary salts” (J Med Chem, 1977).

How the values were obtained:
[1] = system: Candida albicans; assay: Antifungal activity against Candida albicans SKF 2270 assessed as growth inhibition by agar dilution method; type: functional
[2] = system: Cryptococcus neoformans; assay: Antifungal activity against Cryptococcus neoformans 103 assessed as growth inhibition by agar dilution method; type: functional
[3] = system: Trichophyton mentagrophytes; assay: Antifungal activity against Trichophyton mentagrophytes A-280 USPHS assessed as growth inhibition by agar dilution method; type: functional
[4] = system: Trichophyton rubrum; assay: Antifungal activity against Trichophyton rubrum 252 CSTM assessed as growth inhibition by agar dilution method; type: functional
[5] = system: Microsporum canis; assay: Antifungal activity against Microsporum canis VM-200 USPHS assessed as growth inhibition by agar dilution method; type: functional
[6] = system: Nannizzia gypsea; assay: Antifungal activity against Microsporum gypseum 153 CSTM assessed as growth inhibition by agar dilution method; type: functional
[7] = system: Histoplasma capsulatum; assay: Antifungal activity against Histoplasma capsulatum RNSH Hi-70 1/2 assessed as growth inhibition by agar dilution method; type: functional
[8] = system: Staphylococcus aureus; assay: Antibacterial activity against Staphylococcus aureus ATCC 6538 assessed as growth inhibition after 24 hrs by dilution tube method; type: functional; conditions: ATCC 6538, 24 h
Outline: (§1)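 Broth tube dilution in Tryptone Soya Broth, duplicate tubes at each concentration. MIC (μg/ml) was the highest dilution preventing visible growth. Nitrofurantoin run under the same conditions.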

[9] = system: Enterococcus faecalis; assay: Antibacterial activity against Streptococcus faecalis ATCC 10541 assessed as growth inhibition after 24 hrs by dilution tube method; type: functional; conditions: ATCC 10541, 24 h; outline: as §1
[10] = system: Pseudomonas aeruginosa; assay: Antibacterial activity against Pseudomonas aeruginosa ATCC 10145 assessed as growth inhibition after 24 hrs by dilution tube method; type: functional; conditions: ATCC 10145, 24 h; outline: as §1
[11] = system: Klebsiella pneumoniae; assay: Antibacterial activity against Klebsiella pneumoniae ATCC 10031 assessed as growth inhibition after 24 hrs by dilution tube method; type: functional; conditions: ATCC 10031, 24 h; outline: as §1
[12] = system: Salmonella typhi; assay: Antibacterial activity against Salmonella typhi 115 assessed as growth inhibition after 24 hrs by dilution tube method; type: functional, Salmonella enterica subsp. enterica serovar Typhi; conditions: Salmonella enterica, 115, 24 h
Outline: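 Dilution tube method in Tryptone Soya Broth; MIC (μg/ml) taken as highest dilution preventing visible growth; duplicates at every concentration; nitrofurantoin reference run under same conditions.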

[13] = system: Agrobacterium tumefaciens; assay: Antibacterial activity against Agrobacterium tumefaciens NRRL B-36 assessed as growth inhibition after 24 hrs by dilution tube method; type: functional; conditions: NRRL B-36, 24 h; outline: as §1
[14] = system: Escherichia coli; assay: Antibacterial activity against Escherichia coli 114 assessed as growth inhibition after 24 hrs by dilution tube method; type: functional; conditions: Escherichia coli, 114, 24 h; outline: as §1
[15] = system: Mycobacterium tuberculosis; assay: Antibacterial activity against Mycobacterium tuberculosis H37Rv assessed as growth inhibition by serial dilution method; type: functional
Outline: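 M. tuberculosis H37Rv maintained on Lowenstein–Jensen medium; tested in Youman's medium by serial dilution.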

## C[N+](C)(CCCCCCCOc1c(Br)cc(Br)cc1Br)Cc1ccc(Br)o1.[Br-]
[1]
  MIC: > 200 µg/mL
[2]
  MIC: 5 µg/mL
[3]
  MIC: > 200 µg/mL
[4]
  MIC: > 200 µg/mL
[5]
  MIC: > 200 µg/mL
[6]
  MIC: > 200 µg/mL
[7]
  MIC: > 200 µg/mL
[8]
  MIC: 3 µg/mL
[9]
  MIC: 4 µg/mL
[10]
  MIC: 2 µg/mL
[11]
  MIC: 2 µg/mL
[12]
  MIC: > 200 µg/mL
[13]
  MIC: 7.5 µg/mL
[14]
  MIC: > 200 µg/mL
[15]
  MIC: 25 µg/mL

## Cc1cc(OCCCCCCCC[N+](C)(C)Cc2ccc([N+](=O)[O-])o2)c(C(C)C)cc1Cl.[Br-]
[1]
  MIC: > 200 µg/mL
[2]
  MIC: 4 µg/mL
[3]
  MIC: > 200 µg/mL
[4]
  MIC: > 200 µg/mL
[5]
  MIC: > 200 µg/mL
[6]
  MIC: > 200 µg/mL
[7]
  MIC: > 200 µg/mL
[8]
  MIC: 2 µg/mL
[9]
  MIC: 3 µg/mL
[10]
  MIC: 1 µg/mL
[11]
  MIC: 2 µg/mL
[12]
  MIC: > 200 µg/mL
[13]
  MIC: 4 µg/mL
[14]
  MIC: > 200 µg/mL
[15]
  MIC: 7.5 µg/mL

## C[N+](C)(CCCCCOc1c(Br)cc(Br)cc1Br)Cc1ccco1.[Br-]
[1]
  MIC: 100 µg/mL
[2]
  MIC: 25 µg/mL
[3]
  MIC: 100 µg/mL
[4]
  MIC: > 200 µg/mL
[5]
  MIC: 100 µg/mL
[6]
  MIC: 100 µg/mL
[7]
  MIC: 50 µg/mL
[8]
  MIC: 25 µg/mL
[9]
  MIC: 50 µg/mL
[10]
  MIC: 25 µg/mL
[11]
  MIC: 25 µg/mL
[12]
  MIC: > 200 µg/mL
[13]
  MIC: 100 µg/mL
[14]
  MIC: > 200 µg/mL
[15]
  MIC: 25 µg/mL

## Cc1cc(OCCCCCCCCCCCCCC[N+](C)(C)Cc2ccc(Br)o2)c(C(C)C)cc1Cl.Cc1ccc(S(=O)(=O)[O-])cc1
[1]
  MIC: > 200 µg/mL
[2]
  MIC: > 200 µg/mL
[3]
  MIC: > 200 µg/mL
[4]
  MIC: > 200 µg/mL
[5]
  MIC: > 200 µg/mL
[6]
  MIC: > 200 µg/mL
[7]
  MIC: > 200 µg/mL
[8]
  MIC: > 200 µg/mL
[9]
  MIC: > 200 µg/mL
[10]
  MIC: 200 µg/mL
[11]
  MIC: 200 µg/mL
[12]
  MIC: > 200 µg/mL
[13]
  MIC: > 200 µg/mL
[14]
  MIC: > 200 µg/mL
[15]
  MIC: > 200 µg/mL

## Cc1cc(OCCCCCCC[N+](C)(C)Cc2ccc([N+](=O)[O-])o2)c(C(C)C)cc1Cl.[Br-]
[1]
  MIC: > 200 µg/mL
[2]
  MIC: 4 µg/mL
[3]
  MIC: > 200 µg/mL
[4]
  MIC: > 200 µg/mL
[5]
  MIC: > 200 µg/mL
[6]
  MIC: > 200 µg/mL
[7]
  MIC: > 200 µg/mL
[8]
  MIC: 4 µg/mL
[9]
  MIC: 3 µg/mL
[10]
  MIC: 2 µg/mL
[11]
  MIC: 3 µg/mL
[12]
  MIC: > 200 µg/mL
[13]
  MIC: 7.5 µg/mL
[14]
  MIC: > 200 µg/mL
[15]
  MIC: 5 µg/mL

## Cc1cc(OCCC[N+](C)(C)Cc2ccc([N+](=O)[O-])o2)c(C(C)C)cc1Cl.[Br-]
[1]
  MIC: > 200 µg/mL
[2]
  MIC: > 200 µg/mL
[3]
  MIC: > 200 µg/mL
[4]
  MIC: > 200 µg/mL
[5]
  MIC: > 200 µg/mL
[6]
  MIC: > 200 µg/mL
[7]
  MIC: > 200 µg/mL
[8]
  MIC: 25 µg/mL
[9]
  MIC: 25 µg/mL
[10]
  MIC: 2 µg/mL
[11]
  MIC: 5 µg/mL
[12]
  MIC: 100 µg/mL
[13]
  MIC: 25 µg/mL
[14]
  MIC: > 200 µg/mL
[15]
  MIC: > 200 µg/mL

## C[N+](C)(CCCCCCCCCCOc1c(Br)cc(Br)cc1Br)Cc1ccc(Br)o1.[Br-]
[1]
  MIC: > 200 µg/mL
[2]
  MIC: 4 µg/mL
[3]
  MIC: > 200 µg/mL
[4]
  MIC: > 200 µg/mL
[5]
  MIC: > 200 µg/mL
[6]
  MIC: > 200 µg/mL
[7]
  MIC: > 200 µg/mL
[8]
  MIC: 10 µg/mL
[9]
  MIC: 4 µg/mL
[10]
  MIC: 2 µg/mL
[11]
  MIC: 3 µg/mL
[12]
  MIC: > 200 µg/mL
[13]
  MIC: 7.5 µg/mL
[14]
  MIC: > 200 µg/mL
[15]
  MIC: 50 µg/mL

## C[N+](C)(CCCCCOc1c(Br)cc(Br)cc1Br)Cc1ccc([N+](=O)[O-])o1.[Br-]
[1]
  MIC: > 200 µg/mL
[2]
  MIC: 25 µg/mL
[3]
  MIC: > 200 µg/mL
[4]
  MIC: > 200 µg/mL
[5]
  MIC: > 200 µg/mL
[6]
  MIC: > 200 µg/mL
[7]
  MIC: > 200 µg/mL
[8]
  MIC: 25 µg/mL
[9]
  MIC: 25 µg/mL
[10]
  MIC: 7.5 µg/mL
[11]
  MIC: 5 µg/mL
[12]
  MIC: > 200 µg/mL
[13]
  MIC: 25 µg/mL
[14]
  MIC: > 200 µg/mL
[15]
  MIC: 7.5 µg/mL

## C[N+](C)(CCCCCCCCCCCCOc1c(Br)cc(Br)cc1Br)Cc1ccc(Br)o1.[Br-]
[1]
  MIC: > 200 µg/mL
[2]
  MIC: 200 µg/mL
[3]
  MIC: > 200 µg/mL
[4]
  MIC: > 200 µg/mL
[5]
  MIC: 200 µg/mL
[6]
  MIC: > 200 µg/mL
[7]
  MIC: > 200 µg/mL
[8]
  MIC: 200 µg/mL
[9]
  MIC: 200 µg/mL
[10]
  MIC: 50 µg/mL
[11]
  MIC: 200 µg/mL
[12]
  MIC: > 200 µg/mL
[13]
  MIC: > 200 µg/mL
[14]
  MIC: > 200 µg/mL
[15]
  MIC: 100 µg/mL

## Cc1ccc(C[N+](C)(C)CCCCCOc2c(Br)cc(Br)cc2Br)o1.[Br-]
[1]
  MIC: > 200 µg/mL
[2]
  MIC: 25 µg/mL
[3]
  MIC: > 200 µg/mL
[4]
  MIC: > 200 µg/mL
[5]
  MIC: > 200 µg/mL
[6]
  MIC: > 200 µg/mL
[7]
  MIC: 100 µg/mL
[8]
  MIC: 7.5 µg/mL
[9]
  MIC: 25 µg/mL
[10]
  MIC: 5 µg/mL
[11]
  MIC: 5 µg/mL
[12]
  MIC: 100 µg/mL
[13]
  MIC: 25 µg/mL
[14]
  MIC: > 200 µg/mL
[15]
  MIC: 5 µg/mL
